Assay outcomes (PubChem BioAssay)
Shown are actives, neighbours in structure and some others; about 3.3% of the full set was active somewhere.
HTRA1 inh: inhibitors of human serine peptidase HTRA1; Q92743; recombinant HTRA1, FP-rhodamine activity-based probe, fluorescence polarization; inhibition, % at 5.96 µM; 0.5% of 340,000 active; in the data active = inhibition above about 36%
PRMT1 FP inh: PRMT1 (human) inhibition, primary screen | recombinant PRMT1, activity-based probe fluorescence polarization | 1.3% of 370,000 active | inhibition, % at 2.79 µM;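 active = inhibition above about 21% made by adding two undisclosed values, limit read from the data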
ABHD4 inh: ABHD4 (mouse) inhibition, primary FP screen; inhibition, % at 8.92 µM; AID 720543; Q8VD66; purified mABHD4, FP-Rh probe fluorescence polarization; 0.54% of 370,000 active;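 active = inhibition exceeding the mean over every tested compound plus 3 SD, cut at about 30% in these data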
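Test system: mABHD4 protein | Buffer or medium: HEPES pH 7.0 buffer, 150 mM NaCl, 0.01% Pluronic F-127 | Probe or stimulus: FP-Rh fluorescent activity-based probe, added after compound pre-incubation | Timing: Pre-incubation 45 min, probe exposure 60 min, at 25 °C | Technique: Fluorescence polarization, excitation 525 nm, emission 598 nm, BODIPY TMR filters | Repeats: Single well per compound (singlicate)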
rCAG binder-1: binds r(CAG) RNA repeats; inhibition, % at 3 µM; 1.3% of 370,000 active; r(CAG) RNA repeat, TO-PRO-1 dye displacement fluorescence;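 active = inhibition above the plate cutoff, the mean of all test compounds on that plate plus 3 SD, cut at about 35% in these data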;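 note: higher means more dye released from RNA so lower well fluorescence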
SIAE primary: human SIAE inhibition, primary screen | SIAE FP-Rh probe binding, fluorescence polarization | inhibition, % at 9.66 µM | 0.69% of 370,000 active;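 active = inhibition above a cutoff: mean of compounds within the control limits plus 3 SD of those, cut at about 17% in these data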
Target sequence (Q9HAT2 whole entry, looked up): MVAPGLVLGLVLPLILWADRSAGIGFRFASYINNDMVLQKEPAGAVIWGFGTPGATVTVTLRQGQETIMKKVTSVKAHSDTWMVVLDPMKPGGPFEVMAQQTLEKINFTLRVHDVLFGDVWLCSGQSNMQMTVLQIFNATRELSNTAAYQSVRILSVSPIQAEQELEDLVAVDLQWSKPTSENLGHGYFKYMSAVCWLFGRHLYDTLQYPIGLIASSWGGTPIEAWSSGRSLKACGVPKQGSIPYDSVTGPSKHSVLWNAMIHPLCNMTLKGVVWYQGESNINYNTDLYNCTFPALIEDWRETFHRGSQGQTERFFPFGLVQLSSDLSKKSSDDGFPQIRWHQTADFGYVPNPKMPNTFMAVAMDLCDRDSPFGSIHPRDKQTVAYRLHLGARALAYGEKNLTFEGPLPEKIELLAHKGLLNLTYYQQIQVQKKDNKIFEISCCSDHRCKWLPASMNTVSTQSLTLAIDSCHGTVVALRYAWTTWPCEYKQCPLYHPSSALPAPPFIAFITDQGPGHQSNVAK
HTRA1 conf: confirmation of human HTRA1 inhibitors. shares compounds with HTRA1 inh. recombinant HTRA1, FP-rhodamine activity-based probe, fluorescence polarization. inhibition, % at 5.96 µM. 66% of 1,600 active. AID 540248;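 active = mean inhibition over three repeats above a set limit taken from the earlier primary screen, cut at about 37% in these data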;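 note: inhibitors block probe binding so polarization drops and inhibition rises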
rCAG bind conf: r(CAG) RNA repeat binding, confirmation | 70% of 4,300 active | shares compounds with rCAG binder-1 | inhibition, % at 3 µM | TO-PRO-1 dye displacement fluorescence;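 active = inhibition above a per-plate cutoff, the mean inhibition of sample wells plus 3 SD, cut at about 35% in these data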;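 note: loss of TO-PRO-1 fluorescence as compound displaces dye from 1x1 AA loop RNA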
dCAG dye counter: counter-screen for rCAG RNA binders: DNA CAG dye complex inhibitors. 94% of 4,300 active. inhibition, % at 3 µM. d(CAG) DNA oligo TO-PRO-1 dye displacement, fluorescence. AID 652068. shares compounds with rCAG binder-1;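 active = inhibition above its plate's cutoff, the mean test-well inhibition plus 3 SD, cut at about 4.8% in these data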;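 note: hits displace the dye from DNA and so lower well fluorescence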
dCAG dye DR: DNA CAG dye complex inhibition, dose response counter-screen; shares compounds with rCAG binder-1; DNA CAG/GTC duplex TO-PRO-1 dye displacement fluorescence; IC50, µM; 20% of 250 active; in the data active = IC50 below about 10 µM
dCAG TOPRO ctr: DNA CAG dye complex inhibition, late stage dose response; d(CAG) DNA duplex TO-PRO-1 dye displacement, fluorescence; shares compounds with rCAG binder-1; IC50, µM; 80% of 30 active
rCAG binder-2: molecules binding r(CAG) RNA repeats, late stage dose response. IC50, µM. shares compounds with rCAG binder-1. 100% of 30 active. AID 720651. r(CAG) RNA TO-PRO-1 dye displacement, fluorescence
PRMT1 inh conf: PRMT1 (human) inhibition, FP confirmation. shares compounds with PRMT1 FP inh. recombinant His-PRMT1, activity-based probe fluorescence polarization. inhibition, % at 2.79 µM. 42% of 3,300 active. AID 687036;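 active = mean inhibition across replicates above the hit cutoff derived for the earlier primary screen, cut at about 22% in these data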
mABHD4 conf: confirmation of mouse ABHD4 inhibitors. inhibition, % at 8.92 µM. purified mABHD4, FP-Rh probe fluorescence polarization. 55% of 1,800 active. shares compounds with ABHD4 inh. AID 720658;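 active = mean inhibition across replicates above the hit cutoff set in the primary screen, cut at about 30% in these data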
A number is an active result; i = inactive; nt = no result shown. Unless noted, the rule behind the calls is not given here.

SMILES | HTRA1 inh | PRMT1 FP inh | ABHD4 inh | rCAG binder-1 | SIAE primary | HTRA1 conf | rCAG bind conf | dCAG dye counter | PRMT1 inh conf | others
COc1ccc(S(=O)(=O)N2CCCc3nc(-c4ccc(F)cc4)ccc32)cc1 | nt | i | i | i | i | nt | nt | nt | nt
Cc1cc(C)c(S(=O)(=O)/N=C2\C=C(Nc3ccc(C(=O)O)cc3)C(=O)c3ccccc32)c(C)c1 | 60 | i | 71 | 85 | 18 | 52 | 81 | 50 | nt
C=CC(=O)NC1CCCCN(CCC)C1=O (stereo unspecified) | nt | i | i | i | i | nt | nt | nt | nt
COc1ccc(NC(=S)NC(=O)/C=C/c2ccco2)cc1 | i | i | i | i | i | nt | nt | nt | nt
Cc1ccc(NC2=Nc3ccccc3N3C2=Nc2c(c(C)nn2-c2ccccc2)C3c2ccc(O)c(O)c2)cc1 (stereo unspecified) | 37 | i | i | 57 | i | 55 | 63 | 42 | nt
COC(=O)CCCC1=CC2=CC(=O)C(C)(OC(=O)C3CCCC3)C(=O)C2=CO1 (stereo unspecified) | i | nt | nt | nt | nt | nt | nt | nt | nt
Cc1nc2cc(-c3ccsc3-n3c(C)ccc3C)[nH]n2c(=O)c1Cl | 38 | 25 | i | 51 | i | i | 60 | 26 | i
Cc1ccc(-n2c(SCc3ccc(Cl)c(Cl)c3)nnc2-c2ccc(C(C)(C)C)cc2)cc1 | nt | i | i | i | i | nt | nt | nt | nt
COc1ccc(N2C(=O)c3n[nH]c(C(C)C)c3C2c2ccccc2)cc1 (stereo unspecified) | nt | i | i | i | i | nt | nt | nt | nt
Cc1cc(N2CCOCC2)ccc1/C=C1\SC(=O)N(C(C)C)C1=O | i | i | i | i | i | nt | nt | nt | nt
Cc1cc2ccccc2n1CCNC(=O)c1ccc(Br)o1 | 57 | 27 | i | i | i | i | nt | nt | i
COC(=O)[C@@H]1N=C(c2ccc(OC)cc2)O[C@]12C(=O)N(Cc1cn(Cc3ccccc3)nn1)c1cccc(Cl)c12 | nt | i | i | i | i | nt | nt | nt | nt
CCOc1ccc2noc3c2c1C(=O)c1ccccc1-3 | 49 | 150 | 58 | i | 17 | i | nt | nt | nt | mABHD4 conf=i
CCOC(=O)Nc1ccc(NCc2ccc(F)cc2)nc1N | 60 | 64 | i | i | i | i | nt | nt | i
COc1cccc(NS(=O)(=O)c2ccc3c(c2)C2C=CCC2C(c2ccc(C(=O)O)cc2)N3)c1 (stereo unspecified) | 49 | 42 | i | 96 | i | i | 90 | 62 | 30
ClCc1nnc(-c2cc3c(s2)CCCC3)o1 | i | i | i | i | i | nt | nt | nt | nt
COCCCNC(=O)C[C@@H]1C[C@@]2(C(=O)OC)CCCCC=C2N(Cc2ccccc2)C1=O | nt | i | i | i | i | nt | nt | nt | nt
CCCCOc1[nH]c2nc(-c3ccco3)n(Cc3ccco3)c(=N)c2c1C#N | 42 | 35 | 45 | i | i | i | nt | nt | 32
CC(C)(C)c1ccc(O)c(O)c1 | 38 | 26 | i | i | i | 60 | nt | nt | i
O=S(=O)(O)c1cc(O)c(N=Nc2ccc(O)cc2O)c2ccccc12 | 78 | 44 | i | 65 | i | 54 | 94 | 67 | 43
Oc1ccccc1N=Cc1c(O)ccc2oc3c(c12)CCCC3 | 43 | i | 30 | i | i | 68 | nt | nt | nt | mABHD4 conf=i
CC1=NN(Cc2ccccc2)C(=O)/C1=C\c1ccc(N(C)C)cc1 | i | i | i | i | i | nt | nt | nt | nt
CCCCn1c(/C=C/c2ccco2)nc2ccccc21 | i | i | i | i | i | nt | nt | nt | nt
Cc1cccc(NC2=Nc3ccccc3N3C2=Nc2c(c(C)nn2-c2ccccc2)C3c2ccc(O)c(O)c2)c1 (stereo unspecified) | 55 | i | i | 57 | i | 56 | 48 | 34 | nt
O=C(NNC(=O)c1ccccc1O)c1ccc(Cl)c(S(=O)(=O)N2CCc3ccccc32)c1 | 50 | i | i | 48 | i | 50 | 52 | 19 | nt
SMILES | HTRA1 inh | PRMT1 FP inh | ABHD4 inh | rCAG binder-1 | SIAE primary | HTRA1 conf | rCAG bind conf | dCAG dye counter | PRMT1 inh conf | others
Cc1ccc(S(=O)(=O)c2c(N)n(CCN3CCOCC3)c3nc4ccccc4nc23)cc1C | i | i | i | i | i | nt | nt | nt | nt
O=C1CC(N2CCN(c3ccccn3)CC2)C(=O)N1c1ccc(Cl)cc1 (stereo unspecified) | i | i | i | i | i | nt | nt | nt | nt
O=C(Nc1nccs1)c1ccc(COc2ccccc2Cl)o1 | i | i | i | i | i | nt | nt | nt | nt
COc1ccc(NC(=O)N(C)C[C@H]2Oc3ccc(NC(=O)C4CC4)cc3CC(=O)N([C@@H](C)CO)C[C@@H]2C)cc1 | i | i | i | i | i | nt | nt | nt | nt
Cc1cc(NS(=O)(=O)c2ccc(NC(=O)CSc3nnc(-c4cnccn4)n3-c3ccccc3)cc2)nc(C)n1 | nt | i | i | i | i | nt | nt | nt | nt
O=[N+]([O-])c1ccc(Sc2cccc[n+]2[O-])c2nonc12 | 81 | 88 | i | i | i | 101 | nt | nt | 91
O=[N+]([O-])c1ccc(N/N=C/c2cccc(O)c2O)c(S(=O)(=O)N2CCOCC2)c1 | 59 | i | i | 35 | i | 54 | i | 18 | nt
O=C(/C(=N/N=C/c1ccc(O)c(O)c1)c1ccccc1)c1ccccc1 | 41 | i | i | 37 | i | 78 | 51 | 27 | nt
CCOC(=O)c1c(C)oc2c(CC(=O)c3ccccc3)c(Cl)c(O)c(O)c12 | 46 | 27 | i | i | i | i | nt | nt | i
O=C(N/N=C/c1ccc(-c2ccc(S(=O)(=O)Nc3ncccn3)cc2)o1)c1cc2ccccc2cc1O | 57 | i | i | 82 | i | 66 | 75 | 39 | nt
O=C(C1=C(O)C(=O)N(c2nc3ccc(Cl)cc3s2)C1c1ccco1)c1ccco1 (stereo unspecified) | 39 | 36 | i | 68 | i | i | 72 | 33 | i | dCAG dye DR=3.5;dCAG TOPRO ctr=2.9;rCAG binder-2=1.3
